Measurements reported in ChEMBL document CHEMBL4387724, “2-Pyridineformamide N(4)-ring incorporated thiosemicarbazones inhibit MCF-7 cells by inhibiting JNK pathway” (Bioorg Med Chem Lett, 2019).
pIC50: −log10 of the molar value.

Key:
A-431 [1] = assay: Cytotoxicity against human A431 cells assessed as reduction in cell growth at 3 uM incubated for 72 hrs by MTT assay relative to control; type: functional; conditions: A-431, 72 h, read-out: GI
Procedure, shortened: (§1)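 Cells grown in DMEM with 10% FBS and penicillin-streptomycin at 37 °C, 5% CO2, seeded at 3000 cells/well and attached overnight. Screening series given at 1, 3, 10, 100 μM; follow-up agent at 100 nM–3 μM; both 72 h, with 0.1% DMSO vehicle. MTT (5 mg/mL stock) added for 3 h at 37 °C, formazan dissolved in DMSO, absorbance read at 570 nm. Viability expressed as % of DMSO-treated wells from replicates.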

A-375 [2] = assay: Cytotoxicity against human A375 cells assessed as reduction in cell growth at 3 uM incubated for 72 hrs by MTT assay relative to control; type: functional; conditions: A-375, 72 h, read-out: GI; procedure, shortened: as §1
HeLa [3] = assay: Cytotoxicity against human HeLa cells assessed as reduction in cell growth at 1 uM incubated for 72 hrs by MTT assay relative to control; type: functional; conditions: read-out: GI; procedure, shortened: as §1
A-431 [4] = assay: Cytotoxicity against human A431 cells assessed as reduction in cell growth at 100 uM incubated for 72 hrs by MTT assay relative to control; type: functional; conditions: A-431, 72 h, read-out: GI; procedure, shortened: as §1
MCF7 [5] = assay: Cytotoxicity against human MCF7 cells assessed as reduction in cell growth at 30 uM incubated for 72 hrs by MTT assay relative to control; type: functional; conditions: MCF7, 72 h, read-out: GI
A-375 [6] = assay: Cytotoxicity against human A375 cells assessed as reduction in cell growth at 1 uM incubated for 72 hrs by MTT assay relative to control; type: functional; conditions: A-375, 72 h, read-out: GI; procedure, shortened: as §1
MCF7 [7] = assay: Cytotoxicity against human MCF7 cells assessed as reduction in cell growth at 10 uM incubated for 72 hrs by MTT assay relative to control; type: functional; conditions: MCF7, 72 h, read-out: GI; procedure, shortened: as §1
HeLa [8] = assay: Cytotoxicity against human HeLa cells assessed as reduction in cell growth at 100 uM incubated for 72 hrs by MTT assay relative to control; type: functional; conditions: read-out: GI; procedure, shortened: as §1
A-431 [9] = assay: Cytotoxicity against human A431 cells assessed as reduction in cell growth at 30 uM incubated for 72 hrs by MTT assay relative to control; type: functional; conditions: A-431, 72 h, read-out: GI
HeLa [10] = assay: Cytotoxicity against human HeLa cells assessed as reduction in cell growth at 3 uM incubated for 72 hrs by MTT assay relative to control; type: functional; conditions: read-out: GI; procedure, shortened: as §1
A-375 [11] = assay: Cytotoxicity against human A375 cells assessed as reduction in cell growth incubated for 72 hrs by MTT assay; type: functional, cell-based; conditions: A-375, 72 h; procedure, shortened: as §1
A-431 [12] = assay: Cytotoxicity against human A431 cells assessed as reduction in cell growth incubated for 72 hrs by MTT assay; type: functional, cell-based; conditions: A-431, 72 h; procedure, shortened: as §1
HeLa [13] = assay: Cytotoxicity against human HeLa cells assessed as reduction in cell growth at 10 uM incubated for 72 hrs by MTT assay relative to control; type: functional; conditions: read-out: GI; procedure, shortened: as §1
MCF7 [14] = assay: Cytotoxicity against human MCF7 cells assessed as reduction in cell growth at 3 uM incubated for 72 hrs by MTT assay relative to control; type: functional; conditions: MCF7, 72 h, read-out: GI; procedure, shortened: as §1
A-375 [15] = assay: Cytotoxicity against human A375 cells assessed as reduction in cell growth at 30 uM incubated for 72 hrs by MTT assay relative to control; type: functional; conditions: A-375, 72 h, read-out: GI
MCF7 [16] = assay: Cytotoxicity against human MCF7 cells assessed as reduction in cell growth at 100 uM incubated for 72 hrs by MTT assay relative to control; type: functional; conditions: MCF7, 72 h, read-out: GI; procedure, shortened: as §1
A-375 [17] = assay: Cytotoxicity against human A375 cells assessed as reduction in cell growth at 100 uM incubated for 72 hrs by MTT assay relative to control; type: functional; conditions: A-375, 72 h, read-out: GI; procedure, shortened: as §1
HeLa [18] = assay: Cytotoxicity against human HeLa cells assessed as reduction in cell growth at 30 uM incubated for 72 hrs by MTT assay relative to control; type: functional; conditions: read-out: GI
HeLa [19] = assay: Cytotoxicity against human HeLa cells assessed as reduction in cell growth incubated for 72 hrs by MTT assay; type: functional, cell-based; procedure, shortened: as §1
MCF7 [20] = assay: Cytotoxicity against human MCF7 cells assessed as reduction in cell growth at 1 uM incubated for 72 hrs by MTT assay relative to control; type: functional; conditions: MCF7, 72 h, read-out: GI; procedure, shortened: as §1
MCF7 [21] = assay: Cytotoxicity against human MCF7 cells assessed as reduction in cell growth incubated for 72 hrs by MTT assay; type: functional, cell-based; conditions: MCF7, 72 h; procedure, shortened: as §1
A-375 [22] = assay: Cytotoxicity against human A375 cells assessed as reduction in cell growth at 10 uM incubated for 72 hrs by MTT assay relative to control; type: functional; conditions: A-375, 72 h, read-out: GI; procedure, shortened: as §1
A-431 [23] = assay: Cytotoxicity against human A431 cells assessed as reduction in cell growth at 10 uM incubated for 72 hrs by MTT assay relative to control; type: functional; conditions: A-431, 72 h, read-out: GI; procedure, shortened: as §1
A-431 [24] = assay: Cytotoxicity against human A431 cells assessed as reduction in cell growth at 1 uM incubated for 72 hrs by MTT assay relative to control; type: functional; conditions: A-431, 72 h, read-out: GI; procedure, shortened: as §1

Row | Structure (SMILES) | inhibition of growth at 3 µM (A-431 [1]) | inhibition of growth at 3 µM (A-375 [2]) | inhibition of growth at 1 µM (HeLa [3]) | inhibition of growth at 100 µM (A-431 [4]) | inhibition of growth at 30 µM (MCF7 [5]) | inhibition of growth at 1 µM (A-375 [6]) | inhibition of growth at 10 µM (MCF7 [7]) | inhibition of growth at 100 µM (HeLa [8]) | inhibition of growth at 30 µM (A-431 [9]) | inhibition of growth at 3 µM (HeLa [10]) | pIC50 (A-375 [11]) | pIC50 (A-431 [12]) | inhibition of growth at 10 µM (HeLa [13]) | inhibition of growth at 3 µM (MCF7 [14]) | inhibition of growth at 30 µM (A-375 [15]) | inhibition of growth at 100 µM (MCF7 [16]) | inhibition of growth at 100 µM (A-375 [17]) | inhibition of growth at 30 µM (HeLa [18]) | pIC50 (HeLa [19]) | inhibition of growth at 1 µM (MCF7 [20]) | further results
1 | Cc1cccc(/C(N)=N/NC(=S)N2CCN(c3ccccn3)CC2)n1 | 34.3% | 61.8% | 51.8% | 78.9% | 36% | 58.4% | 20.8% | 86.3% | 57.4% | 72.7% | 6.07 | 4.71 | 72.8% | 27.1% | 74.8% | 49.8% | 83.8% | 86.3% | 6.05 | 8.5% | pIC50 (MCF7 [21]): < 4.00; inhibition of growth at 10 µM (A-375 [22]): 63.3%; inhibition of growth at 10 µM (A-431 [23]): 43%; inhibition of growth at 1 µM (A-431 [24]): 9.2%
2 | Cc1cccc(/C(N)=N/NC(=S)N2CCCCC2)n1 | 36.6% | 63.2% | 27% | 77.5% | 43% | 49.9% | 39% | 85.4% | 65.2% | 68.9% | 6.00 | 4.91 | 83.5% | 27.1% | 80.9% | 54% | 85.7% | 83.5% | 5.70 | 19.5% | pIC50 (MCF7 [21]): 4.13; inhibition of growth at 10 µM (A-375 [22]): 76.4%; inhibition of growth at 10 µM (A-431 [23]): 47.8%; inhibition of growth at 1 µM (A-431 [24]): 35%
3 | Cc1cccc(/C(N)=N/NC(=S)N2CCOCC2)n1 | 45.8% | 34.7% | 25.7% | 84.8% | 57.8% | 30.2% | 39.1% | 82.4% | 80% | 65.7% | 4.85 | 5.37 | 85.4% | 21.6% | 74.3% | 74.7% | 83.8% | 86.9% | 5.66 | 11.7% | pIC50 (MCF7 [21]): 4.67; inhibition of growth at 10 µM (A-375 [22]): 43.6%; inhibition of growth at 10 µM (A-431 [23]): 68.1%; inhibition of growth at 1 µM (A-431 [24]): 47.2%
4 | N/C(=N\NC(=S)N1CCN(c2ccccn2)CC1)c1ccccn1 | 45.8% | 73.7% | 16.7% | 91.9% | 65.3% | 70% | 46.4% | 85.6% | 74.9% | 24.4% | 6.15 | 5.37 | 56.1% | 37.2% | 81% | 68.3% | 86.8% | 78.9% | 5.07 | 36% | pIC50 (MCF7 [21]): 4.86; inhibition of growth at 10 µM (A-375 [22]): 74.4%; inhibition of growth at 10 µM (A-431 [23]): 69%; inhibition of growth at 1 µM (A-431 [24]): 11.6%
5 | N/C(=N\NC(=S)N1CCCCCC1)c1ccc(F)cn1 | 62.4% | 66.6% | 50% | 83.5% | 68.2% | 51.8% | 26.8% | 85.6% | 81.3% | 65.1% | 6.02 | 6.00 | 83.2% | 24.3% | 80% | 79% | 85.7% | 84.5% | 6.05 | 16.8% | pIC50 (MCF7 [21]): 4.68; inhibition of growth at 10 µM (A-375 [22]): 72.2%; inhibition of growth at 10 µM (A-431 [23]): 64.4%; inhibition of growth at 1 µM (A-431 [24]): 50.3%
6 | Cc1ccnc(/C(N)=N/NC(=S)N2CCCCC2)c1 | 36.5% | 69.5% | 15.3% | 77.6% | 61.7% | 33.5% | 40.7% | 70.8% | 62.8% | 23.9% | 5.72 | 4.72 | 62.1% | 29.4% | 80% | 80.1% | 85.6% | 69.1% | 5.11 | 21.2% | pIC50 (MCF7 [21]): 4.73; inhibition of growth at 10 µM (A-375 [22]): 81.2%; inhibition of growth at 10 µM (A-431 [23]): 39.7%; inhibition of growth at 1 µM (A-431 [24]): 31.1%
